A selection: hits, their analogues and other compounds. The true share with any hit is near 2.1%.
INS promoter inh = inhibitors of insulin promoter-driven GFP, primary screen, imaging, TRM-6 cells (human fetal islet line), eGFP reporter, cell count; reporter expression induced with tamoxifen; inhibition, % at 2 µM; actives 0.9% (n = 130,000); AID 1273, 2008;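 active = inhibition above the mean plus 3 SD, with well images judged a real hit on visual review, cut at about 60% in these data, passing the limit was not always enough; inconclusive = inhibition over the cutoff but images rejected on review; inactive = inhibition not above the cutoff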
Dynein transport = inhibitors of GR-EGFP nuclear translocation, primary screen, dynein cargo transport inhibitor project, imaging, high-content, 3617.4 mouse cells; test concentration mostly 20 µM; stimulated with dexamethasone, 1 µM; stronger effect = lower value; z-score, hits read low; actives 0.47% (n = 220,000); AID 1381, 2008;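 active = plate z-score of nuclear minus cytoplasmic receptor signal below a set negative limit, without overly bright fluorescence or cell loss, cut at about -3.5 in these data, passing the limit was not always enough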;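 note: z-score of nuclear minus cytoplasmic ring GR-EGFP intensity difference per well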
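Buffer or medium: Induction medium lacking tetracycline, stripped serum | Also added: Dexamethasone agonist, 1.0 µM final, for 30 min | Timing: 48 h induction, 1 h compound, 30 min dex at 37 °C | Detection: Formaldehyde fixation, Hoechst nuclear stain, 10x automated fluorescence imaging | Measure: Nuclear versus cytoplasmic GR-EGFP signal, averaged per well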
PERK inh = block of dimerizer-induced PERK translation repression, primary screen, PERK inhibitor project, CHO PERK-DD cells, SEAP luminescence, HTS | Eukaryotic translation initiation factor 2-alpha kinase 3 (Homo sapiens), Q9NZJ5 | CHO PERK-DD fusion, SEAP luminescence translation reporter | inhibition, % at 5.6 µM | actives 0.17% (n = 220,000);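 active = inhibition above the mean inhibition of all tested compounds plus 3 SD, set separately per screening campaign, cut at about 2.9% in these data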;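 note: PERK kinase domain activated by AP20187 dimerizer at 100 nM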
Target sequence (Q9NZJ5 whole entry, looked up, the tested form may be a part): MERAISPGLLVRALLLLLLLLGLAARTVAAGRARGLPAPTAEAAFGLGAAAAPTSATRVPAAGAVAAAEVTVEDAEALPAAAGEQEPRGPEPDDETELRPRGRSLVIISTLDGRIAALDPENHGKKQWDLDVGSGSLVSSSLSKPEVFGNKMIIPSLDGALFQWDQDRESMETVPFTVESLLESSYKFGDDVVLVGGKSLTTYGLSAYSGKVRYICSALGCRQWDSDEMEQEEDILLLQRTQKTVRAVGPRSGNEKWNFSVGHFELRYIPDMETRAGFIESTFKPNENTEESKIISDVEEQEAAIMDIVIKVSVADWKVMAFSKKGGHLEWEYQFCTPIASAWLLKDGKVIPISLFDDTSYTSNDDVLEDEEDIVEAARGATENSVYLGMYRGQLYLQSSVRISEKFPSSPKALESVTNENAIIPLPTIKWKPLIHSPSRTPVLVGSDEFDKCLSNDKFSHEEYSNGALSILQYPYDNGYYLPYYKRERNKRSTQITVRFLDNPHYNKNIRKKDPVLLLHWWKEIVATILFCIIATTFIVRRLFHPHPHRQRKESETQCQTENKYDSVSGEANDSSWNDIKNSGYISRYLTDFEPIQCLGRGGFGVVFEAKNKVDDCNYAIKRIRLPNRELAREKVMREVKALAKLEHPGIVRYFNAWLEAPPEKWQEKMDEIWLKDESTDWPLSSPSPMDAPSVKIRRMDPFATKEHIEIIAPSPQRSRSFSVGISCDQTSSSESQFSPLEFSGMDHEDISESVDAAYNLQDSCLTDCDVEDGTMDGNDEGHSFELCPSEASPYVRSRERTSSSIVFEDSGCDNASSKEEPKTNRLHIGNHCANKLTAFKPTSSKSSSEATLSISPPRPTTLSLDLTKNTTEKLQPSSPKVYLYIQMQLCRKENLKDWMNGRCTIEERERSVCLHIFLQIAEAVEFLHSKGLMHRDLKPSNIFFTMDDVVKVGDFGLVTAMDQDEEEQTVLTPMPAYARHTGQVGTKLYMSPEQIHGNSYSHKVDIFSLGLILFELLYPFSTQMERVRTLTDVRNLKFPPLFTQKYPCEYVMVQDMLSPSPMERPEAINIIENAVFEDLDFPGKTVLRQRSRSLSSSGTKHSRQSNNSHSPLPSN
Autophagy mod = autophagy modulators in MEF cells, primary screen, imaging, high-content, MEF GFP-LC3. MEF GFP-LC3 puncta imaging; test concentration mostly 10 µM. calls only at 10 µM (by protocol). actives 0.98% (n = 190,000). AID 463193, 2010;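 active = percentage of spot-positive cells more than 3 SD above its plate mean, without a fluorescence outlier flag or 80% toxicity; inconclusive = no clear call, values can overlap the other calls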
Ins promoter up = insulin promoter activators in MIN6 cells, imaging, high-content screening, mouse beta cells. MIN6 insulin promoter-GFP reporter; stronger effect = higher value. z-score at 5 µM. actives 0.3% (n = 190,000). AID 1625, 2009;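 active = z-score above 3 at 5 µM with at least 500 cells counted in the well; inconclusive = wells under 500 cells, flagged as cytotoxic or low count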
A number is an active result; – = inactive; ? = inconclusive; · = no result shown; + = active, no number.

SMILES	INS promoter inh	Dynein transport	PERK inh	Autophagy mod	Ins promoter up
CCOc1ccc(C2CC(=O)N(Nc3ccc([N+](=O)[O-])cc3[N+](=O)[O-])C2=O)cc1 (stereo not given)	·	–	–	·	–
COc1ccc(C2C(C#N)=C(N)N3C(=C2C#N)Sc2ccccc23)cc1 (stereo not given)	·	–	–	+	–
CCOc1ccc(C(=O)c2cc([N+](=O)[O-])ccc2Cl)cc1	–	–	–	–	–
O=c1[nH]c(/C=C2\C=Nc3ccccc32)c(O)n1Cc1ccccc1F	·	–	–	+	–
COc1ccc(C(=O)Oc2ccc(C(=S)N3CCOCC3)cc2)cc1	·	–	–	+	–
O=C(c1cc([N+](=O)[O-])ccc1N1CCCC1)N1CCCC1	–	–	–	–	3.1
Cc1nc2sc(C(=O)c3ccccc3)c(N)c2c(C)c1C	·	–	–	–	–
Cc1ccc2nc(-c3ccncc3)c(NC3CCCCC3)n2c1	·	–	–	–	–
CC(=O)c1sc2nc(C)cc(C)c2c1N	77	–	–	–	–
Nc1ccccc1Oc1ncc(C(F)(F)F)cc1Cl	–	–	2.9	–	–
O=C(Cc1cccc2ccccc12)N1CCCc2ccccc21	–	–	–	–	–
CCOc1ncccc1C(=O)OCC(=O)Nc1c(C)cccc1C	–	–	–	–	–
NC(=O)COC(=O)c1cccc(S(=O)(=O)N2CCCCC2)c1	–	–	–	–	–
CCN(CC)C(=O)c1sc2c(c1C)c(=O)n(-c1ccc(C)c(C)c1)c(=O)n2CC(=O)NCC1CCCO1 (stereo not given)	83	–	–	–	–
CCOC(=O)c1cc(-c2ccc(C)cc2)n(CCC(=O)N2CCN(c3ccccn3)CC2)c1C	–	–	–	–	–
CCCCC(=O)OCC(=O)Nc1ccc(SC(F)F)cc1	–	–	–	–	–
Cc1ccc(S(=O)(=O)NNC2CC(=O)N(c3ccc(Br)cc3)C2=O)cc1 (stereo not given)	·	–	–	+	–
Cc1ccc(C(=O)N/C(=C\c2cccs2)C(=O)NCC2CCCO2)cc1C (stereo not given)	–	–	–	–	–
O=C(COc1ccccc1/C=C1\SC(=O)NC1=O)Nc1ccccc1	82	–	–	–	–
Clc1ccc(/C=N/NC2=Nc3cccc4cccc2c34)cc1	·	–	–	+	–
CCN(CC)c1ccc2cc(C#N)c(=O)oc2c1	–	–	–	–	4.2
O=C1OC(c2ccccc2)/C(=C(/O)c2ccc(Cl)cc2)C1=O (stereo not given)	75.0	–	–	–	·
CCOc1ccccc1NC(=O)Cc1ccccc1OC	81	–	–	–	–
CCOC(=O)C1=c2s/c(=C\c3cccnc3)c(=O)n2C(N)=C(C(=O)OC)C1c1cccnc1 (stereo not given)	–	–	–	–	–
COc1ccc(CCNS(=O)(=O)c2ccc(N3CCCC3=O)cc2)cc1	–	–	–	–	·
SMILES	INS promoter inh	Dynein transport	PERK inh	Autophagy mod	Ins promoter up
COc1ccc(OC)c(Cc2nnc(CCC(=O)NCc3ccc(C)s3)o2)c1	–	–	3.3	–	–
O=S(=O)(c1ccccc1Cl)N1CCC(O)(c2ccc3c(c2)OCO3)CC1	–	–	–	–	–
Cc1noc(C)c1CSc1nnc(C)c(=O)[nH]1	78.4	–	–	–	–
COc1ccc(S(=O)(=O)NCCC(=O)NC2CCCCCCC2)cc1	–	–	–	–	·
COc1cc2c(cc1NC(=O)CN1CCN(S(=O)(=O)c3ccccc3F)CC1)oc1ccccc12	–	–	–	–	3.63
c1ccc(CCn2nnnc2C(c2cccs2)N2CCOCC2)cc1 (stereo not given)	·	·	·	·	–
O=C(NCC1CCCO1)c1c(O)c2cccc3c2n(c1=O)CCC3 (stereo not given)	71	–	–	–	–
COc1ccccc1C(=O)N/C(=C/c1ccc(Br)cc1)C(=O)NCCO	–	–	–	–	–
COC(=O)c1c(-c2cccc(OC)c2)csc1N	·	–	–	–	·
N#C/C(=C\c1cn(Cc2ccc(F)cc2)c2ccccc12)C(=O)NCc1ccco1	–	–	–	+	–
Cc1ccc(S(=O)(=O)/N=S(\C)CC2CC2(Cl)Cl)cc1 (stereo not given)	·	–	–	–	·
CCCNC(=O)COC(=O)c1ccccc1C(=O)c1ccc(Cl)c([N+](=O)[O-])c1	·	–	–	–	–
Cc1cccc(/C=N/Nc2cc(N3CCOCC3)nc(N3CCOCC3)n2)c1	–	–	–	+	–
COC(=O)c1cnc(Oc2ccc(NC(=O)NC(=O)c3ccccc3Cl)cc2)cc1C(F)(F)F	·	–	–	·	–
CN(Cc1cn(-c2ccccc2)nc1-c1ccc2c(c1)OCO2)Cc1nccn1C	·	–	–	+	–
COc1ccc(Nc2ncnc3ccccc23)c(OC)c1	–	–	–	–	·
O=C(O)c1ccccc1-c1csc(-c2ccccc2)n1	–	–	–	–	–
COC(=O)c1sc2nc(C)cc(C)c2c1N	–	–	–	–	·
Cn1c2ccccc2c2cc(C(=O)NNS(=O)(=O)c3ccc(F)cc3)sc21	–	–	–	–	–
On1nnc2cc(C(F)(F)F)ccc21	·	–	–	–	–
O=C1Cc2cc(CCN3CCN(c4nsc5ccccc45)CC3)c(Cl)cc2N1	·	·	–	·	–
Cc1ccc(Cl)c(NC(=O)COC(=O)c2ccccc2C(=O)c2ccc(Cl)c([N+](=O)[O-])c2)c1Cl	–	–	–	+	–
O=C1CCC/C1=C/Nc1ccc(Cl)cc1	82.3	–	–	–	–
CCn1c(C)c(C(C)=O)c(N2CCN(C(c3ccccc3)c3ccccc3)CC2)nc1=S	–	–	–	+	–
CNC(=O)/C(C#N)=C/c1ccc(-c2ccccc2[N+](=O)[O-])o1	·	–	–	–	–
SMILES	INS promoter inh	Dynein transport	PERK inh	Autophagy mod	Ins promoter up
COc1nc(OC)nc(N2CCC(C(=O)NCc3cccs3)CC2)n1	–	–	–	–	3.5
CC(=O)c1c(OC(=O)c2ccco2)c2ccccc2n1C	·	–	–	–	–
COc1ccc(CCn2c(=O)[nH]c3cc(C(=O)NCCc4ccccc4)ccc3c2=O)cc1OC	–	–	3.0	–	–
COC(=O)[C@@]1(Cc2ccc(OC)cc2)[C@@H]2C(=CC(=O)[C@H]2CC(=O)C(=O)N2CCCC2)CN1C(=O)c1ccccc1	–	-4.7	–	–	–
Oc1ccc(Cl)cc1C1=Nc2ccccc2N=C(c2ccco2)C1	–	–	–	+	4.34
O=C(CCC1CCCCC1)N1CCN(Cc2ccc3c(c2)OCO3)CC1	–	–	–	–	–
COc1ccc(OC)c(CNC(=O)Cc2c(C(=O)O)[nH]c3ccc(Cl)cc23)c1	77.8	–	–	–	–
O=C(/C=C/c1ccc2c(c1)OCO2)Nc1ccc(Cl)cn1	72.7	–	–	–	–
S=C(NCCCN1CCOCC1)NC1CC1	·	–	–	–	–
FC(F)(Cl)c1nnc2ccc(Sc3ccccn3)nn12	–	–	–	–	–

Compound activity as filed in PubChem.
